Test results as given in ChEMBL document CHEMBL4130343, “Design, synthesis, and evaluation of benzofuran derivatives as novel anti-pancreatic carcinoma agents via interfering the hypoxia environment by targeting HIF-1α pathway” (Eur J Med Chem, 2017).
Calls of active or inactive are those of the source. No cut-off for these calls is given here.

Experiments:
[1] = Half life in rat at 10 mg/kg, po after 0.083 to 24 hrs by LC-MS/MS method; assay type: ADME, organism-based; conditions: in vivo
[2] = Cmax in rat at 10 mg/kg, ip after 0.083 to 24 hrs by LC-MS/MS method; assay type: ADME, organism-based; set-up: dose 10 mg/kg, route intraperitoneal; conditions: in vivo
[3] = AUC (0 to t) in rat at 10 mg/kg, ip after 0.083 to 24 hrs by LC-MS/MS method; assay type: ADME, organism-based; set-up: dose 10 mg/kg, time 0.083-24 hr, route intraperitoneal; conditions: in vivo
[4] = AUC (0 to t) in rat at 10 mg/kg, iv after 0.083 to 24 hrs by LC-MS/MS method; assay type: ADME, organism-based; set-up: time upper 24 hr, time lower 0.083 hr, dose 10 mg/kg, route intravenous; conditions: in vivo
Mus musculus [5] = assay: Toxicity in nude mouse xenografted with human PANC1 cells assessed as effect on body weight at 15 to 60 mg/kg, ip administered every 2 days for 21 days measured during compound dosing; assay type: organism-based; conditions: in vivo
Procedure, shortened: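 Female nude mice were implanted s.c. in the right flank with 1×10^7 PANC-1 cells. After 4 weeks, mice with tumours averaging 100 mm³ were randomized into five groups. They were dosed i.p. at 15, 30 or 60 mg/kg every two days for 21 days and monitored for toxicity, tumour growth and body weight.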

BXPC-3 = assay: Antiproliferative activity against human BxPC3 cells after 48 hrs by MTT assay; assay type: functional, cell-based; conditions: BXPC-3, 48 h
Procedure, shortened: (§1)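 Cells were seeded at 5×10^5 cells/mL overnight and exposed to graded compound concentrations for 48 h. MTT (5 mg/mL stock) was added for 4 h at 37 °C, and formazan was dissolved in DMSO. Absorbance was read at 570 nm. IC₅₀ was fitted from the curves; values are mean ± SD, n = 3.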

Mus musculus [6] = assay: Effect on HIF-1alpha expression in human PANC1 cells xenografted in nude mouse at 15 to 60 mg/kg, ip administered every 2 days for 21 days by immunohistochemical method; assay type: functional, organism-based
Procedure, shortened: (§2)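 Tumors came from the PANC-1 nude-mouse xenografts dosed at 15, 30 or 60 mg/kg i.p. every two days for 21 days. Tumor sections were stained immunohistochemically with antibodies against CD31, HIF-1α and VEGF.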

PANC-1 [7] = assay: Induction of apoptosis in human PANC1 cells assessed as dead cells at 0.1 uM after 24 hrs by annexin V/propidium iodide staining-based flow cytometric method (reference value: 0.60%); assay type: functional
A549 = assay: Antiproliferative activity against human A549 cells after 48 hrs by MTT assay; assay type: functional, cell-based; conditions: A549, 48 h; procedure, shortened: as §1
[8] = AUC (0 to t) in rat at 10 mg/kg, po after 0.083 to 24 hrs by LC-MS/MS method; assay type: ADME, organism-based; set-up: dose 10 mg/kg, time upper 24 hr, time lower 0.083 hr, route oral; conditions: in vivo
PANC-1 [9] = assay: Antitumor activity against human PANC1 cells xenografted in nude mouse assessed as inhibition of tumor weight at 15 mg/kg, ip administered every 2 days for 21 days relative to vehicle-treated control; assay type: functional; conditions: PANC-1, ip
Procedure, shortened: (§3)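 Female nude mice received 1×10^7 PANC-1 cells subcutaneously in the right flank. After 4 weeks, mice bearing tumors averaging 100 mm³ were randomized into five groups. Dosing was 15, 30 or 60 mg/kg i.p. every two days for 21 days. Tumor volume = width² × length/2; tumors were weighed at sacrifice, and body weight was monitored.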

PANC-1 [10] = assay: Induction of apoptosis in human PANC1 assessed as decrease in PARP levels at 0.1 to 1 uM after 24 hrs by Western blot method; assay type: functional, cell-based
Procedure, shortened: (§4)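 PANC-1 cells were treated with graded compound concentrations for 24 h, then lysed. Proteins were separated by SDS-PAGE and blotted to PVDF. Blots were probed for PARP, cleaved PARP, caspase-3, cleaved caspase-3, caspase-9 and cleaved caspase-9, with GAPDH as loading control, and read by infrared imaging. Bands were quantified by densitometry as ratios normalized to GAPDH.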

PANC-1 [11] = assay: Anticlonogenic activity against human PANC1 cells after 2 weeks by crystal violet staining-based assay; assay type: functional, cell-based
Procedure, shortened: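 PANC-1 cells were seeded at 100 cells/well overnight, then exposed to graded compound concentrations for 14 days with medium changed every three days. Colonies were fixed in 10% ethanol for 10 min and stained with 0.5% crystal violet in 25% ethanol for 10 min. Plates were dried and scanned.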

PANC-1 [12] = assay: Induction of apoptosis in human PANC1 assessed as increase in cleaved PARP levels at 0.1 to 1 uM after 24 hrs by Western blot method; assay type: functional, cell-based; procedure, shortened: as §4
[13] = Half life in rat at 10 mg/kg, iv after 0.083 to 24 hrs by LC-MS/MS method; assay type: ADME, organism-based; conditions: in vivo
PANC-1 [14] = assay: Induction of apoptosis in human PANC1 cells assessed as late apoptotic cells at 1 uM after 24 hrs by annexin V/propidium iodide staining-based flow cytometric method (reference value: 2.65%); assay type: functional
PANC-1 [15] = assay: Antitumor activity against human PANC1 cells xenografted in nude mouse assessed as inhibition of tumor weight at 30 mg/kg, ip administered every 2 days for 21 days relative to vehicle-treated control; assay type: functional; conditions: PANC-1, ip; procedure, shortened: as §3
PANC-1 [16] = assay: Induction of apoptosis in human PANC1 assessed as decrease in caspase-3 levels at 0.1 to 1 uM after 24 hrs by Western blot method; assay type: functional, cell-based; procedure, shortened: as §4
[17] = Cmax in rat at 10 mg/kg, po after 0.083 to 24 hrs by LC-MS/MS method; assay type: ADME, organism-based; set-up: dose 10 mg/kg, route oral; conditions: in vivo
[18] = Effective permeability of the compound at pH 7.4 by PAMPA; assay type: ADME; conditions: read-out: Peff
Procedure, shortened: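 Effective permeability was measured by double-sink PAMPA on a pION PAMPA Explorer.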

PANC-1 [19] = assay: Induction of apoptosis in human PANC1 assessed as decrease in caspase-9 levels at 0.1 to 1 uM after 24 hrs by Western blot method; assay type: functional, cell-based; procedure, shortened: as §4
HUVEC = assay: Antimigratory activity against HUVEC at 1 uM by wound-healing assay; assay type: functional, cell-based; conditions: Homo sapiens, TDE = time-dependent effect
Procedure, shortened: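 HUVEC monolayers at 90% confluence were switched to serum-free medium and scratched with a pipette tip. Compound was added under hypoxia (1% O₂, 94% N₂, 5% CO₂, 37 °C) in the presence of PANC-1 conditioned medium. Wound closure was imaged by inverted-phase microscope at 12 h and 24 h.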

PANC-1 [20] = assay: Induction of apoptosis in human PANC1 cells assessed as viable cells at 0.1 uM after 24 hrs by annexin V/propidium iodide staining-based flow cytometric method (reference value: 89.5%); assay type: functional; conditions: PANC-1, 24 h, read-out: Activity
HCT-116 = assay: Antiproliferative activity against human HCT116 cells after 48 hrs by MTT assay; assay type: functional, cell-based; conditions: HCT-116, 48 h; procedure, shortened: as §1
Mus musculus [21] = assay: Downregulation of VEGF expression in human PANC1 cells xenografted in nude mouse at 15 to 60 mg/kg, ip administered every 2 days for 21 days by immunohistochemical method; assay type: functional, organism-based; procedure, shortened: as §2
PANC-1 [22] = assay: Antiproliferative activity against human PANC1 cells after 48 hrs by MTT assay; assay type: functional, cell-based; conditions: PANC-1, 48 h; procedure, shortened: as §1
PANC-1 [23] = assay: Induction of apoptosis in human PANC1 cells assessed as early apoptotic cells at 0.1 uM after 24 hrs by annexin V/propidium iodide staining-based flow cytometric method (reference value: 7.25%); assay type: functional
MCF7 = assay: Antiproliferative activity against human MCF7 cells after 48 hrs by MTT assay; assay type: functional, cell-based; conditions: MCF7, 48 h; procedure, shortened: as §1

Question: What does the source list for `Cc1c(C(=O)NC2CCN(C)CC2)oc2ccc(N(Cc3ccc(Br)cc3)S(=O)(=O)c3ccc(Br)cc3)cc12`?
Answer: half-life [1]: 6.63 h; Cmax [2]: 549 ng/mL; AUC(0-t) [3]: 6220 ng·h/mL; AUC(0-t) [4]: 7220 ng·h/mL; Activity (Mus musculus [5]): Non-Toxic; IC50 (BXPC-3): 650 nM; Activity (Mus musculus [6]): inactive; Activity (PANC-1 [7]): 0.8%; IC50 (A549): 2680 nM; AUC(0-t) [8]: 1080 ng·h/mL; inhibition in vivo at 15 mg/kg (PANC-1 [9]): 39%; Activity (PANC-1 [10]): Active; Activity (PANC-1 [11]): Dose-dependent effect; Activity (PANC-1 [12]): Active; half-life [13]: 7.68 h; Activity (PANC-1 [14]): 45.6%; inhibition in vivo at 30 mg/kg (PANC-1 [15]): 66.4%; Activity (PANC-1 [16]): Active; Cmax [17]: 80.6 ng/mL; Papp [18]: 6.54 ×10⁻⁶ cm/s; Activity (PANC-1 [19]): Active; inhibition (HUVEC): Tde; viability at 0.1 µM (PANC-1 [20]): 85.5%; IC50 (HCT-116): 1810 nM; Activity (Mus musculus [21]): Active; IC50 (PANC-1 [22]): 1070 nM; Activity (PANC-1 [23]): 4.45%; IC50 (MCF7): 2390 nM
